From ChEMBL document CHEMBL1134340, “GnRH antagonists: a new generation of long acting analogues incorporating p-ureido-phenylalanines at positions 5 and 6” (J Med Chem, 2001)
Values after ≈ are worked out from the molar mass of the structure shown.

Experiments:
[1] = organism: Rattus norvegicus; experiment: Compound was tested for inhibition of Leutenizing hormone release at 96 hours (very long duration) in castrated male rat assay; type: functional; design: concentration or dose not given beside the values
Outline: (§1)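 Male Sprague-Dawley rats (180-200 g), castrated under ether 10 days earlier, 5 per group. 50 µg/rat given sc in 100 µL 40 mM phosphate buffer with 0.1% BSA and 0.6% DMSO; acyline run as internal standard. Tail blood taken predose and at 24, 48, 72, 96 (sometimes 120) h; plasma LH by RIA. Duration classed by >80% LH inhibition at each time.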

[2] = organism: Rattus norvegicus; experiment: Compound was tested for histamine release at a concentration of 300 ug/mL; type: functional
Outline: (§2)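 Sprague-Dawley rat peritoneal mast cells, Percoll-purified, in heparinized balanced salt solution with albumin, pH 7.2. Cells exposed to compound or vehicle for 2 min at 37 °C. Supernatant histamine measured spectrofluorometrically after o-phthalaldehyde derivatization; pellets lysed for retained histamine. Reported as % of total histamine released, corrected for spontaneous release in vehicle.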

[3] = organism: Rattus norvegicus; experiment: Compound was tested for histamine release at a concentration of 100 ug/mL; type: functional; outline: as §2
[4] = biological target: T1, Gonadotropin-releasing hormone receptor (Homo sapiens, UniProt P30968); experiment: Antagonism of human GnHR receptor, determined in a reporter gene assay in HEK293 cells; type: functional, cell-based
T1 sequence (P30968 whole entry): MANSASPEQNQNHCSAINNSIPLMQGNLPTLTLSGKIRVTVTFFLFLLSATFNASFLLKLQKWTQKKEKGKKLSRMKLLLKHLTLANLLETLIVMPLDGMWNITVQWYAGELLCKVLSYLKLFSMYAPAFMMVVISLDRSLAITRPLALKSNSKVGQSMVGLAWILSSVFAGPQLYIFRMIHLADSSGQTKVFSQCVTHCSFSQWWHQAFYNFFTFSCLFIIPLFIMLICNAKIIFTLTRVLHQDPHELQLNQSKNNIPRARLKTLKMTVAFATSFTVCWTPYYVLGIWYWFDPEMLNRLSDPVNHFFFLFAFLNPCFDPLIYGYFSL
Outline: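 HEK293 cells stably expressing cloned human GnRH receptor plus luciferase reporter under LH alpha subunit promoter, plated 24 h before assay. Compound in 1% DMSO added 10 min at 37 °C, then GnRH at 3 nM final; 5 h incubation, luciferase luminescence read. Six concentrations in duplicate; blank-subtracted cps as % of GnRH control; mean of two determinations.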

[5] = biological target: T1, Gonadotropin-releasing hormone receptor; experiment: Competitive antagonism of GnRH-induced response in the reporter gene assay; type: functional; conditions: for Kb: read-out: pA2 (converted)
Outline: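 Same HEK293 human GnRH receptor luciferase reporter cells. Seven-point GnRH curve (10 µM to 10 pM final) run in duplicate without or with four to five increasing compound concentrations (10 min preincubation, 37 °C), then 5 h and luminescence. GnRH EC50 at each level by four-parameter logistic fit, giving pA2; mean of two determinations in duplicate.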

[6] = organism: Rattus norvegicus; experiment: Compound was tested for inhibition of Leutenizing hormone release at 24 hours (short duration) in castrated male rat assay; type: functional; design: concentration or dose not given beside the values; outline: as §1
[7] = organism: Rattus norvegicus; experiment: Compound was tested for histamine release at a concentration of 30 ug/mL; type: functional; outline: as §2
[8] = organism: Rattus norvegicus; experiment: Effective dose for histamine release was determined; type: functional
Outline: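 ED50 for histamine release calculated from % release values across concentrations in rat peritoneal mast cell assay (2 min, 37 °C, o-phthalaldehyde fluorometric read-out, corrected for vehicle release).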

[9] = organism: Rattus norvegicus; experiment: Compound was tested for inhibition of Leutenizing hormone release at 72 hours (long duration) in castrated male rat assay; type: functional; design: concentration or dose not given beside the values; outline: as §1
[10] = organism: Rattus norvegicus; experiment: Compound was tested for inhibition of Leutenizing hormone release at 48 hours (intermediate duration) in castrated male rat assay; type: functional; design: concentration or dose not given beside the values; outline: as §1

SMILES | Inhibition [1] [%] | HR [2] [%] | HR [3] [%] | Inhibition [6] [%] | HR [7] [%] | also measured
CNC(=O)NCc1ccc(C[C@@H](NC(=O)[C@H](Cc2ccc(NC(=O)[C@@H]3CC(=O)NC(=O)N3)cc2)NC(=O)[C@H](CO)NC(=O)[C@@H](Cc2cccnc2)NC(=O)[C@@H](Cc2ccc(Cl)cc2)NC(=O)[C@@H](Cc2ccc3ccccc3c2)NC(C)=O)C(=O)N[C@@H](CC(C)C)C(=O)N[C@@H](CCCCNC(C)C)C(=O)N2CCC[C@H]2C(=O)N[C@H](C)C(N)=O)cc1 | >80 | 67 | 56 | – | – | –
CC(=O)Nc1ccc(C[C@@H](NC(=O)[C@H](Cc2ccc(NC(=O)[C@@H]3CC(=O)NC(=O)N3)cc2)N(C)C(=O)[C@H](CO)NC(=O)[C@@H](Cc2cccnc2)NC(=O)[C@@H](Cc2ccc(Cl)cc2)NC(=O)[C@@H](Cc2ccc3ccccc3c2)NC(C)=O)C(=O)N[C@@H](CC(C)C)C(=O)N[C@@H](CCCCNC(C)C)C(=O)N2CCC[C@H]2C(=O)N[C@H](C)C(N)=O)cc1 | – | – | 124 | >80 | 50 | IC50 [4]: 8.1 nM; Kb [5]: 0.794 nM
CCNC(=O)Nc1ccc(C[C@H](NC(=O)[C@H](CO)NC(=O)[C@@H](Cc2cccnc2)NC(=O)[C@@H](Cc2ccc(Cl)cc2)NC(=O)[C@@H](Cc2ccc3ccccc3c2)NC(C)=O)C(=O)N[C@H](Cc2ccc(NC(=O)NCC)cc2)C(=O)N[C@@H](CC(C)C)C(=O)N[C@@H](CCCCNC(C)C)C(=O)N2CCC[C@H]2C(=O)N[C@H](C)C(N)=O)cc1 | – | – | – | >80 | – | IC50 [4]: 5 nM; Kb [5]: 1.26 nM
CC(=O)N[C@H](Cc1ccc2ccccc2c1)C(=O)N[C@H](Cc1ccc(Cl)cc1)C(=O)N[C@H](Cc1cccnc1)C(=O)N[C@@H](CO)C(=O)N[C@@H](Cc1ccc(NC(=O)[C@H]2CC(=O)NC(=O)N2)cc1)C(=O)N[C@H](Cc1ccc(NC(=O)[C@H]2CC(=O)NC(=O)N2)cc1)C(=O)N[C@@H](CC(C)C)C(=O)N[C@@H](CCCCNC(C)C)C(=O)N1CCC[C@H]1C(=O)N[C@H](C)C(N)=O | >80 | 64 | 69 | – | – | IC50 ([4]; hek293): 7.7 nM; pA2 [5]: 9
CC(=O)N[C@H](Cc1ccc2ccccc2c1)C(=O)N[C@H](Cc1ccc(Cl)cc1)C(=O)N[C@H](Cc1cccnc1)C(=O)N[C@@H](CO)C(=O)N[C@@H](Cc1ccc(NC(=O)[C@H]2CC(=O)NC(=O)N2)cc1)C(=O)N[C@H](Cc1ccc(NC(N)=O)cc1)C(=O)N[C@@H](CC(C)C)C(=O)N[C@@H](CCCCNC(C)C)C(=O)N1CCC[C@H]1C(=O)N[C@H](C)C(N)=O | >80 | 68 | 54 | – | – | IC50 ([4]; hek293): 3 nM; pA2 [5]: 8.8; ED50 [8]: 170 µg/mL (≈ 104 µM)
CC(=O)Nc1ccc(C[C@@H](NC(=O)[C@H](Cc2ccc(NC(=O)c3cnc(O)nc3O)cc2)NC(=O)[C@H](CO)NC(=O)[C@@H](Cc2cccnc2)NC(=O)[C@@H](Cc2ccc(Cl)cc2)NC(=O)[C@@H](Cc2ccc3ccccc3c2)NC(C)=O)C(=O)N[C@@H](CC(C)C)C(=O)N[C@@H](CCCCNC(C)C)C(=O)N2CCC[C@H]2C(=O)N[C@H](C)C(N)=O)cc1 | – | – | – | >80 | – | IC50 [4]: 8.2 nM
CC(=O)Nc1ccc(C[C@H](NC(=O)[C@H](CO)NC(=O)[C@@H](Cc2cccnc2)NC(=O)[C@@H](Cc2ccc(Cl)cc2)NC(=O)[C@@H](Cc2ccc3ccccc3c2)NC(C)=O)C(=O)N[C@H](Cc2ccc(NC(C)=O)cc2)C(=O)N[C@@H](CC(C)C)C(=O)N[C@@H](CCCCNC(C)C)C(=O)N2CCC[C@H]2C(=O)N[C@H](C)C(N)=O)cc1 [ACYLINE] | – | 87 | 56 | – | 43 | Inhibition [9]: >80%; IC50 [4]: 6.8 nM; Kb [5]: 2.51 nM; ED50 [8]: 66 µg/mL (≈ 43 µM)
CC(=O)N[C@H](Cc1ccc2ccccc2c1)C(=O)N[C@H](Cc1ccc(Cl)cc1)C(=O)N[C@H](Cc1cccnc1)C(=O)N[C@@H](CO)C(=O)N[C@@H](Cc1ccc(NC(=O)[C@@H]2CC(=O)NC(=O)N2)cc1)C(=O)N[C@H](Cc1ccc(CNC(N)=O)cc1)C(=O)N[C@@H](CC(C)C)C(=O)N[C@@H](CCCCNC(C)C)C(=O)N1CCC[C@H]1C(=O)N[C@H](C)C(N)=O | >80 | 64 | 48 | – | 21 | –
CC(=O)Nc1ccc(C[C@@H](NC(=O)[C@H](CCNC(N)=O)NC(=O)[C@H](CO)NC(=O)[C@@H](Cc2cccnc2)NC(=O)[C@@H](Cc2ccc(Cl)cc2)NC(=O)[C@@H](Cc2ccc3ccccc3c2)NC(C)=O)C(=O)N[C@@H](CC(C)C)C(=O)N[C@@H](CCCCNC(C)C)C(=O)N2CCC[C@H]2C(=O)N[C@H](C)C(N)=O)cc1 | – | – | – | >80 | – | –
CC(=O)Nc1ccc(C[C@H](NC(=O)[C@H](CO)NC(=O)[C@@H](Cc2cccnc2)NC(=O)[C@@H](Cc2ccc(Cl)cc2)NC(=O)[C@@H](Cc2ccc3ccccc3c2)NC(C)=O)C(=O)N[C@H](Cc2ccc(NC(=O)[C@@H]3CC(=O)NC(=O)N3)cc2)C(=O)N[C@@H](CC(C)C)C(=O)N[C@@H](CCCCNC(C)C)C(=O)N2CCC[C@H]2C(=O)N[C@H](C)C(N)=O)cc1 | – | – | 64 | – | 17 | Inhibition [10]: >80%
CC(=O)Nc1ccc(C[C@@H](NC(=O)[C@H](CNC(N)=O)NC(=O)[C@H](CO)NC(=O)[C@@H](Cc2cccnc2)NC(=O)[C@@H](Cc2ccc(Cl)cc2)NC(=O)[C@@H](Cc2ccc3ccccc3c2)NC(C)=O)C(=O)N[C@@H](CC(C)C)C(=O)N[C@@H](CCCCNC(C)C)C(=O)N2CCC[C@H]2C(=O)N[C@H](C)C(N)=O)cc1 | – | – | – | >80 | – | –
CC(=O)N[C@H](Cc1ccc2ccccc2c1)C(=O)N[C@H](Cc1ccc(Cl)cc1)C(=O)N[C@H](Cc1cccnc1)C(=O)N[C@@H](CO)C(=O)N[C@@H](Cc1ccc(NC(=O)[C@@H]2CC(=O)NC(=O)N2)cc1)C(=O)N[C@H](Cc1ccc2ccccc2c1)C(=O)N[C@@H](CC(C)C)C(=O)N[C@@H](CCCCNC(C)C)C(=O)N1CCC[C@H]1C(=O)N[C@H](C)C(N)=O | – | – | – | >80 | – | –
COc1ccc(NC(=O)NC[C@H](NC(=O)[C@H](CO)NC(=O)[C@@H](Cc2cccnc2)NC(=O)[C@@H](Cc2ccc(Cl)cc2)NC(=O)[C@@H](Cc2ccc3ccccc3c2)NC(C)=O)C(=O)N[C@H](Cc2ccc(NC(C)=O)cc2)C(=O)N[C@@H](CC(C)C)C(=O)N[C@@H](CCCCNC(C)C)C(=O)N2CCC[C@H]2C(=O)N[C@H](C)C(N)=O)cc1 | – | – | – | >80 | – | –
CC(=O)N[C@H](Cc1ccc2ccccc2c1)C(=O)N[C@H](Cc1ccc(Cl)cc1)C(=O)N[C@H](Cc1cccnc1)C(=O)N[C@@H](CO)C(=O)N[C@@H](Cc1ccc(NC(=O)[C@@H]2CC(=O)NC(=O)N2)cc1)C(=O)N[C@H](Cc1cccnc1)C(=O)N[C@@H](CC(C)C)C(=O)N[C@@H](CCCCNC(C)C)C(=O)N1CCC[C@H]1C(=O)N[C@H](C)C(N)=O | >80 | 62 | 68 | – | – | –
CC(=O)N[C@H](Cc1ccc2ccccc2c1)C(=O)N[C@H](Cc1ccc(Cl)cc1)C(=O)N[C@H](Cc1cccnc1)C(=O)N[C@@H](CO)C(=O)N[C@@H](Cc1ccc(NC(=O)[C@@H]2CC(=O)NC(=O)N2)cc1)C(=O)N[C@H](Cc1ccc(NC(=O)[C@@H]2CC(=O)NC(=O)N2)cc1)C(=O)N[C@@H](CC(C)C)C(=O)N[C@@H](CCCCNC(C)C)C(=O)N1CCC[C@H]1C(=O)N[C@H](C)C(N)=O | – | – | 11 | – | <10 | Inhibition [9]: >80%
CCNC(=O)NC[C@H](NC(=O)[C@H](CO)NC(=O)[C@@H](Cc1cccnc1)NC(=O)[C@@H](Cc1ccc(Cl)cc1)NC(=O)[C@@H](Cc1ccc2ccccc2c1)NC(C)=O)C(=O)N[C@H](Cc1ccc(NC(C)=O)cc1)C(=O)N[C@@H](CC(C)C)C(=O)N[C@@H](CCCCNC(C)C)C(=O)N1CCC[C@H]1C(=O)N[C@H](C)C(N)=O | – | – | – | >80 | – | –
